Measurements: ChEMBL document CHEMBL4837218, “Synthesis and in vitro antitumour activity of 4(R)-methyl-3-O-phosphonomethyl-α-l-threose nucleosides” (Eur J Med Chem, 2021)
Activity calls are given as the source filed them. The calls are words filed in the database; no cut-off is given here.

What was measured:
MCF7 [1] = assay: Anticancer activity against human MCF7 cells assessed as inhibition of cell growth measured after 72 hrs by MTT assay; format: functional, cell-based; settings: MCF7, 72 h
Procedure, shortened: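 Cells seeded at 3000 exponentially growing cells/well and incubated 12 h at 37 °C. Medium then replaced with fresh medium containing graded compound concentrations for 72 h; 5-FU positive control. MTT (5 mg/mL solution) added for 4 h, formazan dissolved in DMSO, absorbance read at 570 nm (reference 630 nm). Relative percentage inhibition of viable cells calculated; IC50 reported as mean ± standard deviation.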

MCF7 [2] = assay: Antiproliferative activity against human MCF7 cells assessed as reduction in cell viability at 0.06 to 16 uM measured after 24 to 72 hrs by MTT assay; format: functional, cell-based; settings: dose 0.06-16 µM, time 24-72 hrs
Procedure, shortened: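 MTT viability time course on the breast cancer cells with increasing compound concentrations for 24, 48 and 72 h. Cells seeded at 3000/well and allowed 12 h before treatment. MTT (5 mg/mL solution) applied for 4 h, crystals dissolved in DMSO, absorbance read at 570/630 nm. Viability expressed relative to untreated cells.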

MCF7 [3] = assay: Cell cycle arrest in human MCF7 cells assessed as accumulation at G1 phase at 1 uM measured after 48 hrs by propidium iodide staining based flow cytometry (reference value: 70.09 %); format: functional
MDA-MB-231 [4] = assay: Cell cycle arrest in human MDA-MB-231 cells assessed as accumulation at S phase at 3 uM measured after 48 hrs by propidium iodide staining based flow cytometry (reference value: 35.54 %); format: functional
MDA-MB-231 [5] = assay: Cell cycle arrest in human MDA-MB-231 cells assessed as accumulation at G2/M phase at 3 uM measured after 48 hrs by propidium iodide staining based flow cytometry (reference value: 15.46 %); format: functional
MDA-MB-231 [6] = assay: Cell cycle arrest in human MDA-MB-231 cells assessed as accumulation at G2/M phase at 6 uM measured after 48 hrs by propidium iodide staining based flow cytometry (reference value: 15.46 %); format: functional
MDA-MB-231 [7] = assay: Induction of apoptosis in human MDA-MB-231 cells assessed as late apoptotic cells at 3 uM measured after 48 hrs by Annexin V-FITC/propidium iodide staining based flow cytometric analysis (reference value: 0.3%); format: functional
MDA-MB-231 [8] = assay: Induction of apoptosis in human MDA-MB-231 cells assessed as late apoptotic cells at 9 uM measured after 48 hrs by Annexin V-FITC/propidium iodide staining based flow cytometric analysis (reference value: 0.3 %); format: functional
MCF7 [9] = assay: Induction of mitochondrial membrane potential loss in human MCF7 cells assessed as red fluorescence intensity at 2 uM measured after 48 hrs by JC1 staining-based flow cytometry analysis (reference value: 91.9%); format: functional
MCF7 [10] = assay: Induction of mitochondrial membrane potential loss in human MCF7 cells assessed as green fluorescence intensity at 4 uM measured after 48 hrs by JC1 staining-based flow cytometry analysis (reference value: 8.1 %); format: functional
MDA-MB-231 [11] = assay: Induction of mitochondrial membrane potential loss in human MDA-MB-231 cells assessed as red fluorescence intensity at 9 uM measured after 48 hrs by JC1 staining-based flow cytometry analysis (reference value: 99.2 %); format: functional
MDA-MB-231 [12] = assay: Induction of mitochondrial membrane potential loss in human MDA-MB-231 cells assessed as green fluorescence intensity at 9 uM measured after 48 hrs by JC1 staining-based flow cytometry analysis (reference value: 0.8%); format: functional
MCF7 [13] = assay: Induction of G2/M phase cell cycle arrest in human MCF7 cells assessed as decrease in cyclinB1 protein expression at 1 to 4 uM measured after 48 hrs by western blot analysis; format: functional, cell-based; settings: dose 1-4 µM
Procedure, shortened: (§1)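 Cells exposed to graded concentrations for 48 h, then proteins extracted. Run on SDS-PAGE (5–15% gels) and transferred to nitrocellulose. Blocked 2 h in 5% nonfat milk in PBS/0.1% Tween 20, primary antibody overnight at 4 °C, biotin-conjugated secondary 1 h. Visualized on X-ray film with densitometric quantitation; three independent experiments.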

MDA-MB-231 [14] = assay: Induction of DNA damage in human MDA-MB-231 cells assessed as increase in ATM protein expression at 3 to 9 uM measured after 48 hrs by western blot analysis; format: functional, cell-based; settings: dose 3-9 µM; procedure, shortened: as §1
MDA-MB-231 [15] = assay: Induction of DNA damage in human MDA-MB-231 cells assessed as increase in Chk2 protein expression at 3 to 9 uM measured after 48 hrs by western blot analysis; format: functional, cell-based; settings: dose 3-9 µM; procedure, shortened: as §1
MDA-MB-231 [16] = assay: Induction of G2/M phase cell cycle arrest in human MDA-MB-231 cells assessed as decrease in cyclinB1 protein expression at 3 to 9 uM measured after 48 hrs by western blot analysis; format: functional, cell-based; settings: dose 3-9 µM; procedure, shortened: as §1
MCF7 [17] = assay: Induction of apoptosis in human MCF7 cells assessed as increase in cleaved caspase 9 protein expression at 1 to 4 uM measured after 48 hrs by western blot analysis; format: functional, cell-based; settings: dose 1-4 µM
Procedure, shortened: (§2)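 MCF-7 and MDA-MB-231 breast cancer cells treated 48 h with a concentration series, then lysed for protein. SDS-PAGE on 5–15% gels, transfer to nitrocellulose. Blocked 2 h in 5% nonfat milk/PBS-0.1% Tween 20, primary antibodies overnight at 4 °C, biotin-conjugated secondary 1 h. X-ray film detection with densitometric quantification.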

MDA-MB-231 [18] = assay: Induction of apoptosis in human MDA-MB-231 cells assessed as increase in cleaved caspase 3 protein expression at 3 to 9 uM measured after 48 hrs by western blot analysis; format: functional, cell-based; settings: dose 3-9 µM; procedure, shortened: as §2
MCF7 [19] = assay: Cell cycle arrest in human MCF7 cells assessed as accumulation of cells at G2/M phase at 4 uM in presence of inhibitor cdc25c inhibitor, NSC663284 measured after 48 hrs by PI staining based flow cytometry; format: functional
Procedure, shortened: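 Four arms (untreated, test compound alone, 0.3 NSC663284 alone, combination) applied to cells for 48 h. Cells were fixed in 70% ice-cold ethanol at 4 °C overnight and stained with RNase/PI for 30 min in the dark. G2/M fraction was read by flow cytometry.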

MCF7 [20] = assay: Induction of G2/M phase cell cycle arrest in human MCF7 cells assessed as upregulation of cdc25c protein expression at 4 uM measured after 48 hrs in presence of cdc25c inhibitor, NSC663284 by western blot analysis; format: functional, cell-based
Procedure, shortened: (§3)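 Four groups (untreated, test compound, 0.3 NSC663284, combination) treated 48 h before protein extraction. Lysates resolved by SDS-PAGE (5–15%) and blotted to nitrocellulose. Blocked 2 h in 5% milk/PBS-0.1% Tween 20, primary antibody overnight at 4 °C, biotinylated secondary 1 h. Detected on X-ray film and quantified by densitometry.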

MCF7 [21] = assay: Induction of G2/M phase cell cycle arrest in human MCF7 cells assessed as downregulation of p-cdc2 protein expression at 4 uM measured after 48 hrs in presence of cdc25c inhibitor, NSC663284 by western blot analysis; format: functional, cell-based; procedure, shortened: as §3
MDA-MB-231 [22] = assay: Induction of apoptosis in human MDA-MB-231 cells assessed as increase in cleaved caspase 7 protein expression at 9 uM measured after 48 hrs in presence of cdc25c inhibitor, NSC663284 by western blot analysis; format: functional, cell-based
Procedure, shortened: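 Four arms per cell line: untreated, test compound, 0.3 µM NSC663284 alone, and combination. Proteins harvested after 48 h and resolved by SDS-PAGE on 5–15% gels, transferred to nitrocellulose. Blocked 2 h in milk/PBS-Tween, primary antibodies overnight at 4 °C, biotin-conjugated secondary. Read on X-ray film with densitometry.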

## C[C@H]1O[C@@H](n2cnc3c(N)nc(F)nc32)[C@H](O)[C@H]1OCP(=O)([O-])[O-].[Na+].[Na+]
MCF7 [1]
  IC50: 476 nM
MCF7 [2]
  Activity: Active
MCF7 [3]
  Activity: 63.54%
MDA-MB-231 [4]
  Activity: 34.82%
MDA-MB-231 [5]
  Activity: 20.27%
MDA-MB-231 [6]
  Activity: 28.54%
MDA-MB-231 [7]
  Activity: 13%
MDA-MB-231 [8]
  Activity: 16%
MCF7 [9]
  Activity: 67.2%
MCF7 [10]
  Activity: 58.1%
MDA-MB-231 [11]
  Activity: 37%
MDA-MB-231 [12]
  Activity: 63%
MCF7 [13]
  Activity: Active
MDA-MB-231 [14]
  Activity: Active
MDA-MB-231 [15]
  Activity: Active
MDA-MB-231 [16]
  Activity: Active
MCF7 [17]
  Activity: Active
MDA-MB-231 [18]
  Activity: Active
MCF7 [19]
  Activity: inactive
MCF7 [20]
  Activity: inactive
MCF7 [21]
  Activity: inactive
MDA-MB-231 [22]
  Activity: inactive
